Measurements as given in ChEMBL document CHEMBL1221232, “Synthesis and biological activity of 4''-O-acyl derivatives of 14- and 15-membered macrolides linked to omega-quinolone-carboxylic unit” (Bioorg Med Chem, 2010).
In brackets after ≈: the same amount, converted by molar mass.

What was measured:
Staphylococcus aureus [1] = assay: Antibacterial activity against erythromycin-sensitive Staphylococcus aureus ATCC 13709 by broth microdilution method; format: functional
Method in brief: (§1)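 MIC by CLSI broth microdilution. Inocula from agar-grown cultures: chocolate agar for H. influenzae, Columbia agar with 5% sheep blood for M. catarrhalis, Mueller-Hinton agar for S. aureus. Read as minimum inhibitory concentration in µg/mL.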

Staphylococcus aureus [2] = assay: Antibacterial activity against efflux-mediated macrolide resistance Staphylococcus aureus PK1 by broth microdilution method; format: functional
Method in brief: (§2)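 MIC by CLSI broth microdilution. Staphylococci were grown on Mueller-Hinton agar before testing. The MIC is the lowest concentration inhibiting growth.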

Streptococcus pneumoniae [3] = assay: Antibacterial activity against efflux-mediated macrolide resistance Streptococcus pneumoniae Ci137 by broth microdilution method; format: functional
Method in brief: (§3)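 MIC by CLSI broth microdilution, except that the streptococcal medium used 5% horse serum in place of lysed blood. Streptococcal inocula came from Columbia agar with 5% sheep blood. The MIC is the lowest concentration inhibiting growth.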

Streptococcus pyogenes [4] = assay: Antibacterial activity against efflux-mediated macrolide resistance Streptococcus pyogenes 2 by broth microdilution method; format: functional; method in brief: as §3
Staphylococcus aureus [5] = assay: Antibacterial activity against macrolide, licosamide and streptogramin inducible-resistance Staphylococcus aureus 90256 by broth microdilution method; format: functional; method in brief: as §2
Streptococcus pneumoniae [6] = assay: Antibacterial activity against inducible resistance to macrolide and constitutive resistance to lincosamide Streptococcus pneumoniae 134 GR M by broth microdilution method; format: functional; method in brief: as §3
Streptococcus pyogenes [7] = assay: Antibacterial activity against macrolide, licosamide and streptogramin inducible-resistance Streptococcus pyogenes 11 by broth microdilution method; format: functional; method in brief: as §3
Streptococcus pneumoniae [8] = assay: Antibacterial activity against constitutive MLS-resistance Streptococcus pneumoniae 58 by broth microdilution method; format: functional; method in brief: as §3
Streptococcus pyogenes [9] = assay: Antibacterial activity against constitutive MLS resistance Streptococcus pyogenes 166 GR-Micro by broth microdilution method; format: functional; method in brief: as §3
Haemophilus influenzae = assay: Antibacterial activity against Haemophilus influenzae ATCC 49247 by broth microdilution method; format: functional; method in brief: as §1
Moraxella catarrhalis = assay: Antibacterial activity against Moraxella catarrhalis ATCC 23246 by broth microdilution method; format: functional; method in brief: as §1
Rattus norvegicus [10] = assay: Liver blood flow in Sprague-Dawley rat blood at 30 mg/kg, po and 5 mg/kg, iv; format: ADME, organism-based; conditions: in vivo
Method in brief: (§4)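 Po/iv crossover study in male Sprague-Dawley rats. Target doses were 30 mg/kg po (fasted) and 5 mg/kg iv (fed). Compound was given as a solution in 1.0% DMSO and 20% (w/v) Encapsin, in saline for iv or water for po, pH 3.5–4.0. Blood was sampled at several timepoints up to 1800 min and hemolyzed 1:1 with water.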

[11] = Volume of distribution at steady state in Sprague-Dawley rat blood at 30 mg/kg, po and 5 mg/kg, iv; format: ADME, organism-based; conditions: whole blood, read-out: Vdss; method in brief: as §4
[12] = Oral bioavailability in Sprague-Dawley rat blood at 30 mg/kg; format: ADME, organism-based; conditions: whole blood; method in brief: as §4
Rattus norvegicus [13] = assay: Clearance in Sprague-Dawley rat blood as % of liver blood flow at 30 mg/kg, po and 5 mg/kg, iv; format: ADME, organism-based; conditions: in vivo; method in brief: as §4

SMILES | MIC (Staphylococcus aureus [1]) | MIC (Staphylococcus aureus [2]) | MIC (Streptococcus pneumoniae [3]) | MIC (Streptococcus pyogenes [4]) | MIC (Staphylococcus aureus [5]) | MIC (Streptococcus pneumoniae [6]) | MIC (Streptococcus pyogenes [7]) | MIC (Streptococcus pneumoniae [8]) | MIC (Streptococcus pyogenes [9]) | MIC (Haemophilus influenzae) | MIC50 (Haemophilus influenzae) | MIC90 (Haemophilus influenzae) | MIC (Moraxella catarrhalis) | LBF (Rattus norvegicus [10]) | Vd [11] | bioavailability [12] | Fraction of Liver Blood Flow (Rattus norvegicus [13])
CC[C@H]1OC(=O)[C@H](C)[C@@H](O[C@H]2C[C@@](C)(OC)[C@@H](O)[C@H](C)O2)[C@H](C)[C@@H](O[C@@H]2O[C@H](C)C[C@H](N(C)C)[C@H]2O)[C@](C)(O)C[C@@H](C)CN(C)[C@H](C)[C@@H](O)[C@]1(C)O [AZITHROMYCIN] | 0.5 µg/mL (≈ 0.668 µM) | > 64 µg/mL | 8 µg/mL (≈ 10.7 µM) | 8 µg/mL (≈ 10.7 µM) | > 64 µg/mL | > 64 µg/mL | > 64 µg/mL | > 64 µg/mL | > 64 µg/mL | 1 µg/mL (≈ 1.34 µM) | 1 µg/mL (≈ 1.34 µM) | 2 µg/mL (≈ 2.67 µM) | ≤ 0.125 µg/mL | – | – | – | –
CC[C@H]1OC(=O)[C@H](C)[C@@H](O[C@@H]2O[C@@H](C)C[C@](C)(OC)[C@H]2OC(=O)CCOCCOCCCc2ccc3c(c2)c(=O)c(C(=O)O)cn3CC)[C@H](C)[C@@H](O[C@@H]2O[C@H](C)C[C@H](N(C)C)[C@H]2O)[C@](C)(OC)C[C@@H](C)C(=O)[C@H](C)[C@H]2NC(=O)O[C@@]21C | ≤ 0.125 µg/mL | ≤ 0.125 µg/mL | ≤ 0.125 µg/mL | ≤ 0.125 µg/mL | ≤ 0.125 µg/mL | ≤ 0.125 µg/mL | ≤ 0.125 µg/mL | ≤ 0.125 µg/mL | ≤ 0.125 µg/mL | 1 µg/mL (≈ 0.872 µM) | 2 µg/mL (≈ 1.74 µM) | 4 µg/mL (≈ 3.49 µM) | 1 µg/mL (≈ 0.872 µM) | – | – | – | –
CC[C@H]1OC(=O)[C@H](C)[C@@H](O[C@@H]2O[C@@H](C)C[C@](C)(OC)[C@H]2OC(=O)CCOCCOCCCc2ccc3c(c2)c(=O)c(C(=O)O)cn3CC)[C@H](C)[C@@H](O[C@@H]2O[C@H](C)C[C@H](N(C)C)[C@H]2O)[C@](C)(OC)C[C@@H](C)C(=O)[C@H](C)[C@H]2N(C)C(=O)O[C@]12C | ≤ 0.125 µg/mL | 0.5 µg/mL (≈ 0.431 µM) | ≤ 0.125 µg/mL | ≤ 0.125 µg/mL | 0.25 µg/mL (≈ 0.215 µM) | ≤ 0.125 µg/mL | ≤ 0.125 µg/mL | ≤ 0.125 µg/mL | ≤ 0.125 µg/mL | 1 µg/mL (≈ 0.862 µM) | – | – | ≤ 0.125 µg/mL | – | – | – | –
CCCn1cc(C(=O)O)c(=O)c2cc(CCCOCCOCCC(=O)O[C@H]3[C@H](C)O[C@@H](O[C@H]4[C@H](C)[C@@H](O[C@@H]5O[C@H](C)C[C@H](N(C)C)[C@H]5O)[C@](C)(O)C[C@@H](C)CN(C)[C@H](C)[C@@H](O)[C@](C)(O)[C@@H](CC)OC(=O)[C@@H]4C)C[C@@]3(C)OC)ccc21 | ≤ 0.125 µg/mL | ≤ 0.125 µg/mL | ≤ 0.125 µg/mL | ≤ 0.125 µg/mL | ≤ 0.125 µg/mL | ≤ 0.125 µg/mL | ≤ 0.125 µg/mL | ≤ 0.125 µg/mL | 0.25 µg/mL (≈ 0.22 µM) | 1 µg/mL (≈ 0.88 µM) | 1 µg/mL (≈ 0.88 µM) | 2 µg/mL (≈ 1.76 µM) | 0.5 µg/mL (≈ 0.44 µM) | – | – | – | –
CC[C@H]1OC(=O)[C@H](C)[C@@H](O[C@H]2C[C@@](C)(OC)[C@@H](OC(=O)CCOCCOCCCc3ccc4c(c3)c(=O)c(C(=O)O)cn4C3CC3)[C@H](C)O2)[C@H](C)[C@@H](O[C@@H]2O[C@H](C)C[C@H](N(C)C)[C@H]2O)[C@](C)(O)C[C@@H](C)CN(C)[C@H](C)[C@@H](O)[C@]1(C)O | ≤ 0.125 µg/mL | ≤ 0.125 µg/mL | ≤ 0.125 µg/mL | ≤ 0.125 µg/mL | ≤ 0.125 µg/mL | 0.25 µg/mL (≈ 0.22 µM) | ≤ 0.125 µg/mL | ≤ 0.125 µg/mL | 0.5 µg/mL (≈ 0.441 µM) | 2 µg/mL (≈ 1.76 µM) | 1 µg/mL (≈ 0.882 µM) | 2 µg/mL (≈ 1.76 µM) | 0.5 µg/mL (≈ 0.441 µM) | 43% | 10.5 L/kg | 16% | –
CC[C@H]1OC(=O)[C@H](C)[C@@H](O[C@@H]2O[C@@H](C)C[C@](C)(OC)[C@H]2OC(=O)CCOCCOCCCc2ccc3c(c2)c(=O)c(C(=O)O)cn3CC)[C@H](C)[C@@H](O[C@@H]2O[C@H](C)C[C@H](N(C)C)[C@H]2O)[C@](C)(O)C[C@@H](C)/C(=N\OCOCCOC)[C@H](C)[C@@H](O)[C@]1(C)O | 0.5 µg/mL (≈ 0.413 µM) | 1 µg/mL (≈ 0.826 µM) | ≤ 0.125 µg/mL | ≤ 0.125 µg/mL | 8 µg/mL (≈ 6.61 µM) | 0.5 µg/mL (≈ 0.413 µM) | ≤ 0.125 µg/mL | 1 µg/mL (≈ 0.826 µM) | 1 µg/mL (≈ 0.826 µM) | 4 µg/mL (≈ 3.3 µM) | – | – | 1 µg/mL (≈ 0.826 µM) | – | – | – | –
CC[C@H]1OC(=O)[C@H](C)C(=O)[C@H](C)[C@@H](O[C@@H]2O[C@H](C)C[C@H](N(C)C)[C@H]2O)[C@](C)(OC)C[C@@H](C)C(=O)[C@H](C)[C@H]2N(CCCCn3cnc(-c4cccnc4)c3)C(=O)O[C@]12C [TELITHROMYCIN] | ≤ 0.125 µg/mL | ≤ 0.125 µg/mL | 0.25 µg/mL (≈ 0.308 µM) | 0.5 µg/mL (≈ 0.616 µM) | ≤ 0.125 µg/mL | 0.25 µg/mL (≈ 0.308 µM) | ≤ 0.125 µg/mL | 0.25 µg/mL (≈ 0.308 µM) | 16 µg/mL (≈ 19.7 µM) | 2 µg/mL (≈ 2.46 µM) | – | – | ≤ 0.125 µg/mL | – | – | – | –
CC[C@H]1OC(=O)[C@H](C)[C@@H](O[C@H]2C[C@@](C)(OC)[C@@H](OC(=O)CCOCCOCCCc3ccc4c(c3)c(=O)c(C(=O)O)cn4CC)[C@H](C)O2)[C@H](C)[C@@H](O[C@@H]2O[C@H](C)C[C@H](N(C)C)[C@H]2O)[C@](C)(O)C[C@@H](C)CN(C)[C@H](C)[C@@H](O)[C@]1(C)O | ≤ 0.125 µg/mL | 0.25 µg/mL (≈ 0.223 µM) | ≤ 0.125 µg/mL | ≤ 0.125 µg/mL | 0.25 µg/mL (≈ 0.223 µM) | 0.25 µg/mL (≈ 0.223 µM) | ≤ 0.125 µg/mL | ≤ 0.125 µg/mL | ≤ 0.125 µg/mL | 1 µg/mL (≈ 0.891 µM) | 1 µg/mL (≈ 0.891 µM) | 2 µg/mL (≈ 1.78 µM) | ≤ 0.125 µg/mL | – | 10.4 L/kg | 22% | 35%
